Sampled rows, rich in hits. Any-hit rate of the full collection: about 3.1%.
SENP8 block-1: blocks human SENP8 cleavage of Nedd8 substrate; recombinant SENP8, Nedd8 substrate fluorescence; hit rate 0.64% among 360,000; inhibition, % at 20 µM; in the data active = inhibition mostly above about 40%, no sharp cut-off; inactive = mostly below about 27%
SENP8 block-2: inhibitors of human SENP8 protease; Q96LD8; purified SENP8, Z-RLRGG-aminoluciferin cleavage, luminescence; AID 2540; inhibition, % at 10 µM; hit rate 1.2% among 330,000; in the data active = inhibition above about 50%
SENP7 block: SENP7 protease inhibition; Q9BQF6; recombinant SENP7, Z-RLRGG-aminoluciferin luminescence, 40 min; inhibition, % at 5 µM; hit rate 1.5% among 330,000; AID 434973;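 active = inhibition above about 50% at the single test dose, limit read from the data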;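 also: plate controls were DMSO with enzyme for no effect and no enzyme buffer wells for full effect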
Apaf-1 inh: blocks human Apaf-1 apoptosome activity; O14727; inhibition, % at 20 µM; reconstituted apoptosome caspase-3 activity, DEVD-Rh110 fluorescence; hit rate 0.71% among 330,000; active = inhibition of at least 40% at 20 µM;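 also: plate controls were DMSO wells for no effect and DEVD-CHO caspase inhibitor wells for full effect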
Target sequence (O14727 whole entry, looked up): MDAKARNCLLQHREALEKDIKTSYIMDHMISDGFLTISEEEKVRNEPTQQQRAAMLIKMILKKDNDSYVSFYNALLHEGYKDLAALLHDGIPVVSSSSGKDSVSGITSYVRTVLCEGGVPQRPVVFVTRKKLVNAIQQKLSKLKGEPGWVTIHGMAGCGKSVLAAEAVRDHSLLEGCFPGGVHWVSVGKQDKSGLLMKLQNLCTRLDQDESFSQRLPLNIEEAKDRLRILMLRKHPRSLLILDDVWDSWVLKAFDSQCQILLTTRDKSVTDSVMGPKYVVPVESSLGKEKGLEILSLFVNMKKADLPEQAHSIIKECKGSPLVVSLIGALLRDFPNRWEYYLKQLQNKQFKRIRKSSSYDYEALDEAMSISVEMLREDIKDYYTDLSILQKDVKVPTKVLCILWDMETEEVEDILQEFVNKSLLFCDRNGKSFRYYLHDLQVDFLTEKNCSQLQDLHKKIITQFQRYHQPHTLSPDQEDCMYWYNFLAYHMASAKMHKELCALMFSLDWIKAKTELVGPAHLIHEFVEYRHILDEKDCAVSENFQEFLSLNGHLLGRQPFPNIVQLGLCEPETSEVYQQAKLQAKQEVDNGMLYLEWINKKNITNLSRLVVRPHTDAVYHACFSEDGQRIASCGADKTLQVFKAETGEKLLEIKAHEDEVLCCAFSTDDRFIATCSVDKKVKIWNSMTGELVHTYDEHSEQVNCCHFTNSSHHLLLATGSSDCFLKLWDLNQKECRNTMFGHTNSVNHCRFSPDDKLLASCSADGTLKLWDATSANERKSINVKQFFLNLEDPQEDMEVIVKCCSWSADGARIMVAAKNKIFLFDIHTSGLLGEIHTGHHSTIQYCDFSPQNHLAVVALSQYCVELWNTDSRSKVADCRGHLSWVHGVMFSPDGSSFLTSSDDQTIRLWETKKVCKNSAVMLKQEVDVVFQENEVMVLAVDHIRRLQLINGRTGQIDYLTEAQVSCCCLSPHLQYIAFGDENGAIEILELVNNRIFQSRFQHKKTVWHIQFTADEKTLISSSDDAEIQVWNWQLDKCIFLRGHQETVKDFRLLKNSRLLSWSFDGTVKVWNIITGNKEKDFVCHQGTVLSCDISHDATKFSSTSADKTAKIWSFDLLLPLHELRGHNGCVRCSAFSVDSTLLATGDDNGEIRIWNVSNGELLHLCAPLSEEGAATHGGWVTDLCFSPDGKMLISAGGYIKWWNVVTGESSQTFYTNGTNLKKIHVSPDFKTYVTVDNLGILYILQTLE
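Material: reconstituted apoptosome with Apaf-1, cytochrome c, caspase-9, procaspase-3, dATP / Buffer or medium: pH 7.5 Hepes buffer with CHAPS, BSA, DTT / Also added: cytochrome c with DEVD-Rh110 / Schedule: compound with Apaf-1, dATP, procaspase-3 30 min, then 50 min reaction, room temperature / Technique: rhodamine 110 fluorescence at Ex 480/Em 540 nm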
UBC13 inh: human UBC13 polyubiquitination inhibition; AID 485273; hit rate 0.47% among 330,000; UBC13 polyubiquitin chain formation, TR-FRET; inhibition, % at 20 µM; in the data active = inhibition above about 45%, passing the limit was not always enough; inconclusive = no clear call, values can overlap the other calls
SENP6 inh: inhibitors of human SENP6 protease | AID 2599 | Recombinant SENP6 catalytic domain, aminoluciferin luminescence | inhibition, % at 10 µM | Q9GZR1 | hit rate 1.8% among 330,000;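 active = inhibition above about 50% at the single tested dose, limit read from the data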;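 also: plate controls were DMSO wells with enzyme for no effect and DMSO wells lacking enzyme for full effect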
Casp3 counter: inhibits human caspase-3 in UBC13 counter-screen; shares compounds with UBC13 inh; Recombinant caspase-3, Caspase-Glo 3/7 luminescence, 60 min; inhibition, % at 20 µM; hit rate 4% among 1,400;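 active = mean inhibition across replicates above about 26%, limit read from the data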;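 also: plate controls were DMSO with caspase-3 for no effect and DMSO wells lacking enzyme for full effect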
UBC13 conf: human UBC13 polyubiquitin inhibition, confirmed. shares compounds with UBC13 inh. UBC13 polyubiquitination, TR-FRET, biochemical. inhibition, % at 10 µM. hit rate 68% among 1,400; in the data active = inhibition above about 45%; inconclusive = no clear call, values can overlap the other calls
The depositor's hits bear a star; i = inactive; ? = inconclusive; . = not tested or not shown.

SMILES | SENP8 block-1 | SENP8 block-2 | SENP7 block | Apaf-1 inh | UBC13 inh | SENP6 inh | Casp3 counter | UBC13 conf
CC1(C(=O)NCc2ccccc2)CN(S(C)(=O)=O)CC(=O)N1Cc1cccs1 (stereo not drawn) | 21.8 | . | . | . | . | . | . | .
O=C(c1ccc(-c2cc(O)c3ncccc3c2)cc1)N1CCNCC1 | 15.5 | -4.7 | -10.4 | 18.2 | 113.9* | -2.5 | -3.8 | 116.9*
Cc1noc(C)c1COC(=O)c1ccc(-c2nc3ccccc3s2)s1 | i | 5.8 | 29.2 | 12.9 | 37.1 | 29.1 | . | .
O=C(O)CC(CC(=O)Nc1ccc(-n2ccc(C(F)(F)F)n2)cc1)c1ccccc1 (stereo not drawn) | 5.2 | 4.7 | 2.7 | -13.7 | 3.4 | 0.6 | . | .
CCC1(CC)Cc2ccccc2-c2[nH]c(=S)[nH]c(=O)c21 | -12.3 | -4.4 | -2.5 | 0.5 | 59.2* | -15.9 | -0.3 | 43.2
O=C(NN=Cc1ccc2c(c1)OCO2)c1ccccc1 | -43.4 | . | . | . | . | . | . | .
C#CCOCCOCCOCCNc1nc(N2CCN(C(=O)CCCCCCCCCCNC(=O)Cn3cc(C[C@@H](C)O)nn3)CC2)nc(N2CCN(C(=O)CCCCCCCCCCNC(=O)[C@@H]([C@H](C)O)n3cc(C)nn3)CC2)n1 | 16.9 | -2.3 | 1.7 | 27.4 | 31.9 | -2.3 | . | .
Cc1nc(N)sc1C(=O)N/N=C/c1cccnc1 | -8.8 | -8.8 | -6.7 | 0.9 | 92.2* | -6.6 | 24.2 | 107.8*
C#CCOCCOCCOCCNc1nc(N2CCN(C(=O)[C@H](Cc3cc4ccccc4[nH]3)n3cc([C@@H](N)C(C)CC)nn3)CC2)nc(N2CCN(C(=O)[C@H](Cc3cc4ccccc4[nH]3)n3cc([C@@H](N)Cc4ccc(O)cc4)nn3)CC2)n1 (stereo partly drawn) | . | -18.5 | 34.7 | 60.4* | 124.4* | -27.3 | -2.0 | 118.9*
COc1ccc(-c2csc(Nc3ccc(C)cn3)n2)cc1 | -6.4 | -22.9 | -8.2 | -3.8 | -1.6 | -7.8 | . | .
COc1ccc(Cn2cc(CN3CC(N(C)C)CS3(=O)=O)nn2)cc1 (stereo not drawn) | 7.9 | . | . | . | . | . | . | .
Cc1ccc(S(=O)(=O)C[C@@H]2OC[C@H](C(C)C)N2S(=O)(=O)c2ccc(C)cc2)cc1 | 14.5 | . | . | . | . | . | . | .
CC(=O)N(\C=C/C=C/C=C1\Sc2ccccc2C1=O)c1ccccc1 | -16.2 | 1.1 | 12.2 | 27.6 | -218.8 | 21.2 | . | .
COc1ccc2cc3cc(C(=O)NCCCN4CCC(C)CC4)oc3nc2c1 | -345.9 | 0.2 | -13.1 | 2.7 | 6.3 | 9.4 | . | .
CCCC(=O)N1CCC1(C)C(=O)NS(=O)(=O)c1ccccc1 (stereo not drawn) | 23.3 | . | . | . | . | . | . | .
CC(C)(C)OC(=O)N(CC1CCNCC1)C(=O)c1[nH]c(C(F)(F)F)nc1-c1ccccc1 | 16.4 | . | . | . | . | . | . | .
Cc1ccc2c(c1)c(N=NC(N)=S)c(O)n2Cc1ccccc1 | 15.3 | -2.6 | -5.2 | 0.2 | 79.1* | -8.5 | 0.3 | 46.3*
CC(C)(C(=O)N1CCC1(C)C(=O)Nc1ccccc1Br)c1ccccc1 (stereo not drawn) | -15.5 | . | . | . | . | . | . | .
C#CCOCCOCCOCCNc1nc(N2CCN(C(=O)[C@H]([C@@H](C)CC)n3cc([C@@H](N)CO)nn3)CC2)nc(N2CCN(C(=O)[C@H](Cc3cc4ccccc4[nH]3)n3cc([C@@H](N)C(C)CC)nn3)CC2)n1 (stereo partly drawn) | . | -19.0 | -15.2 | 47.9* | 59.6* | -20.3 | 8.4 | 46.2*
NC(=O)CCn1c(C(=O)c2cc(Cl)c(N)c(Cl)c2)c2ccccc2[n+]1[O-] | 26.7 | -0.4 | -6.6 | 5.0 | 61.5* | 4.7 | 0.0 | 65.2*
O=C(NCc1ccco1)c1cc([N+](=O)[O-])ccc1Cl | 5.0 | 1.0 | 9.7 | 9.3 | 4.2 | 11.6 | . | .
O=C(C[n+]1cc(-c2ccc(Cl)c(Cl)c2)n2c1CCC2)N1c2ccccc2Sc2ccccc21 | 23.9 | -9.0 | -5.5 | 26.2 | 45.2* | -16.0 | -3.8 | 39.2
CCOC(=O)c1nn(-c2ccccc2)c(=O)cc1OCC(=O)Nc1cc(C)ccc1OC | -37.2 | 2.6 | 7.0 | -57.0 | 48.3* | -8.4 | -4.8 | ?
CCOC(=O)CSc1nc2ccccc2c(=O)n1NC(=O)c1ccccc1 | 7.0 | 2.7 | -1.2 | -0.1 | 48.5* | -3.7 | 6.3 | 38.6
CCOC(=O)c1ccc(NC(=O)c2nc[nH]c2C(=O)NCC(=O)OC(C)(C)C)cc1 | 17.9 | -8.4 | -3.9 | 24.7 | 51.7* | -14.2 | -2.3 | 27.8
SMILES | SENP8 block-1 | SENP8 block-2 | SENP7 block | Apaf-1 inh | UBC13 inh | SENP6 inh | Casp3 counter | UBC13 conf
Cn1c(=O)cc(OCCCC(=O)NCCN2CCN(c3ccccc3F)CC2)c2ccccc21 | 8.1 | -7.8 | 9.3 | 7.0 | 57.1* | 0.4 | 0.1 | 37.9
CC(C)(C)c1cc(-c2nc(N)nc(N)n2)c(O)c(C(C)(C)C)c1 | -90.5 | 0.0 | 2.9 | 22.1 | 51.2* | -1.1 | -2.4 | 18.4
Cc1cccc(C)c1OCc1nnc(SCC(=O)NCCc2ccccc2)o1 | 8.6 | 2.6 | 0.2 | 7.3 | 91.5* | 11.7 | -5.3 | 2.7
Cc1ccc2c(c1)c1c(n2CC(O)CNC2CCCCC2)CCCC1 (stereo not drawn) | -33.4 | 1.3 | -8.2 | 34.1 | 60.6* | -2.6 | 2.3 | 30.5
COc1ccccc1NC(=O)CNC(=O)CC12CC3CC(CC(C3)C1)C2 | 8.5 | -2.8 | 11.2 | 8.4 | 80.1* | -13.1 | 3.4 | 78.8*
FC(F)(F)c1ccc(-c2cccc3c2C2CC3CCN2Cc2ccc3c(c2)OCO3)cc1 (stereo not drawn) | 8.0 | . | . | . | . | . | . | .
Cn1c(=O)c2c(SCC(=O)N3CCN(c4ccccc4)CC3)nc(C3CC3)nc2n(C)c1=O | 28.6 | -8.2 | -0.6 | 16.2 | 63.1* | -10.1 | -1.5 | ?
COc1ccc(C2=Nc3ccccc3N(C(=O)c3ccc4ncccc4c3)C2C(=O)NC2CCCC2)cc1 (stereo not drawn) | -248.8 | . | . | . | . | . | . | .
CCCC(C(=O)NC(C)(C)C)N(Cc1ccccc1Cl)C(=O)c1snc(C(N)=O)c1N (stereo not drawn) | i | 2.9 | 1.8 | 12.9 | 48.7* | -1.3 | -2.2 | 60.7*
CCCCn1c(O)c(N=NC(=O)c2ccncc2)c2cc(Br)ccc21 | 14.7 | -9.2 | 0.2 | 5.5 | -23.4 | -15.2 | . | .
C#CCOCCOCCOCCNc1nc(N2CCN(C(=O)CCCCCCCCCCNC(=O)[C@H]([C@@H](C)CC)n3cc(CCCCN=C(N)N)nn3)CC2)nc(N2CCN(C(=O)CCCCCCCCCCNC(=O)[C@@H]([C@H](C)O)n3cc(C)nn3)CC2)n1 | 14.8 | 2.1 | 10.2 | 44.9* | 123.1* | -30.8 | -1.6 | 124.9*
CC(C)CNC(=O)C1C(=O)Nc2ccccc2C(=O)N1C(C)(C)C (stereo not drawn) | 13.2 | . | . | . | . | . | . | .
CC1CCC/C(=C\Nc2ccc(C(=O)O)c(O)c2)C1=O (stereo not drawn) | -10.8 | 27.7 | -11.8 | -19.4 | 14.2 | 48.3 | . | .
COc1ccc(CN2C(=O)CN(S(C)(=O)=O)CC2(C)C(=O)NC(C)C)cc1 (stereo not drawn) | 18.1 | . | . | . | . | . | . | .
COc1ccc(C(=O)O/N=C(\N)c2ccc(OC)c(OC)c2)c(OC)c1 | 30.2 | -8.1 | 0.2 | 9.0 | -3.1 | 3.8 | . | .

From PubChem BioAssay
